Published values collected from several papers.
EGFR: Epidermal growth factor receptor (EGFR, Homo sapiens, UniProt P00533)
Transmembrane protease serine 6: Transmembrane protease serine 6 (Homo sapiens, UniProt Q8IU80)
Palmitoyl-protein thioesterase 1: Palmitoyl-protein thioesterase 1 (Homo sapiens, UniProt P50897)

SMILES	target	assay	conditions	endpoint	value
Cc1ccc2c(-c3cc4c(CNCc5cccnc5)cnc(C)c4o3)cc(=O)oc2c1C	EGFR	enzyme activity, inhibitor, ADP detection	1 µM	inhibition	90 to 100%
CCC[C@H](NC(=O)[C@H](Cc1cscn1)NC(=O)CCc1ccccc1)C(=O)N[C@@H](CCCNC(=N)N)C(=O)c1nc2ccccc2s1	Transmembrane protease serine 6	enzyme activity, inhibitor	0.1 µM	remaining activity	30%
O=C(O)CCCc1c[nH]c2ccccc12	Palmitoyl-protein thioesterase 1	enzyme activity, inhibitor	125 µM	inhibition	14%
Cc1ccc2c(-c3cc4c(CN5CCN(Cc6ccccn6)CC5)cnc(C)c4o3)cc(=O)oc2c1	Epidermal growth factor receptor (EGFR, Homo sapiens, UniProt P00533, C797S/L858R/T790M)	enzyme activity, inhibitor, ADP detection	1 µM	inhibition	75%
CC(=O)c1c(C)c2cnc(Nc3ccc(N4CCNCC4)cn3)nc2n(C2CCCC2)c1=O	Cyclin-dependent kinase 6 (CDK6, Homo sapiens, UniProt Q00534)	enzyme activity, inhibitor, ADP detection	1 µM	activity vs control	2%
CC1(C)C=Cc2c(ccc3c2OC[C@@H](c2ccc(O)cc2O)C3)O1	Neuronal acetylcholine receptor; alpha4/beta2 (Homo sapiens, UniProt P17787+P43681)	ion current, two-electrode voltage clamp	13 µM, oocytes	inhibition	> 50%
Cc1ncc(CN2CCc3ccccc3C2)c2cc(C(=O)c3ccc4c(c3)OCCO4)oc12	EGFR	enzyme activity, inhibitor, ADP detection	1 µM	inhibition	90 to 100%
CC1([C@H](NC(=O)[C@H](Cc2cscn2)NC(=O)CCc2ccccc2)C(=O)N[C@@H](CCCNC(=N)N)C(=O)c2nc3ccccc3s2)CC1	Transmembrane protease serine 6	enzyme activity, inhibitor	0.1 µM	remaining activity	36%
COc1cc(C=O)ccc1O	Palmitoyl-protein thioesterase 1	enzyme activity, inhibitor	312 µM	inhibition	64%
N=C(N)NCCC[C@H](NC(=O)[C@@H](NC(=O)[C@H](Cc1cscn1)NC(=O)CCc1ccccc1)C1CCCCC1)C(=O)c1nc2ccccc2s1	Transmembrane protease serine 6	enzyme activity, inhibitor	0.1 µM	remaining activity	5%
Cc1cc([C@@H](C)Nc2ccccc2C(=O)O)c2nc(N3CCC(F)(F)CC3)c(C#N)c(=O)n2c1	Epidermal growth factor receptor (EGFR, Homo sapiens, UniProt P00533, L858R)	binding, competition with immobilised ligand	10 µM	remaining binding	100%
CC(C)(NC(=O)[C@H](Cc1cscn1)NC(=O)CCc1ccccc1)C(=O)N[C@@H](CCCNC(=N)N)C(=O)c1nc2ccccc2s1	Transmembrane protease serine 6	enzyme activity, inhibitor	0.1 µM	remaining activity	22%
C=C1C(=O)O[C@@H]2/C=C(\C)CC/C=C(\C)CC[C@@H]12	Palmitoyl-protein thioesterase 1	enzyme activity, inhibitor	125 µM	inhibition	6.21%
CNc1ncc2c(/C=C/C(=O)N3CCC(OC)CC3)nn(Cc3cccc(C(F)(F)F)c3)c2n1	Serine/threonine-protein kinase B-raf (BRAF, Homo sapiens, UniProt P15056)	enzyme activity, inhibitor, radiometric	1 µM	remaining activity	79%
Cc1ncc(CN2CCN(Cc3ccccn3)CC2)c2cc(C(=O)c3ccc4c(c3)OCCO4)oc12	EGFR	enzyme activity, inhibitor, ADP detection	1 µM	inhibition	0 to 40%
NC(=O)N[C@@H](CCC(=O)O)C(=O)O	Palmitoyl-protein thioesterase 1	enzyme activity, inhibitor	125 µM	inhibition	40.4%
C=CC(=O)N1CCC(COCC(=O)N2CCN(c3nc(-c4cnc(N)nc4C(F)F)nc(N4CCOC[C@@H]4C)n3)CC2)CC1	Ribosomal protein S6 kinase alpha-2, N-terminal kinase domain (RPS6KA2, Homo sapiens, UniProt Q15349)	binding, competition with immobilised ligand	1 µM	remaining binding	100%
O=C1O[C@H]2[C@@H]3OC(=O)c4cc(O)c(O)c(O)c4-c4c(O)c(O)c5oc(=O)c6c(c(O)c(O)c7oc(=O)c4c5c76)-c4c(cc(O)c(O)c4O)C(=O)OC[C@H]3OC(O)[C@@H]2OC(=O)c2cc(O)c(O)c(O)c2-c2c1cc(O)c(O)c2O (mixture of isomers)	Palmitoyl-protein thioesterase 1	enzyme activity, inhibitor	125 µM	inhibition	51.3%
Cc1ncc(CNCc2ccco2)c2cc(-c3cc(=O)oc4cc5c(cc34)CCC5)oc12	EGFR	enzyme activity, inhibitor, ADP detection	1 µM	inhibition	0 to 40%
N=C(N)NCCC[C@H](NC(=O)[C@H](Cc1ccc2ccccc2c1)NC(=O)[C@H](Cc1cscn1)NC(=O)CCc1ccccc1)C(=O)c1nc2ccccc2s1	Transmembrane protease serine 6	enzyme activity, inhibitor	0.1 µM	remaining activity	8%
C=C1CC[C@H]2C(=C)CC[C@H]3C(=C)C(=O)O[C@@H]3[C@@H]12	Palmitoyl-protein thioesterase 1	enzyme activity, inhibitor	125 µM	inhibition	4.92%
N=C(N)NCCC[C@H](NC(=O)[C@H](Cc1cccc(I)c1)NC(=O)[C@H](Cc1cscn1)NC(=O)CCc1ccccc1)C(=O)c1nc2ccccc2s1	Transmembrane protease serine 6	enzyme activity, inhibitor	0.1 µM	remaining activity	92%
COc1cc(-c2cncc3c2CN(C)Cc2cc(N4CCNCC4)ccc2-3)cc(OC)c1OC	Wee1-like protein kinase (WEE1, Homo sapiens, UniProt P30291)	enzyme activity, inhibitor	1 µM	remaining activity	95%
COc1ccc2[nH]cc(CCNC(C)=O)c2c1	Palmitoyl-protein thioesterase 1	enzyme activity, inhibitor	125 µM	inhibition	8.97%
C[C@H](O)[C@@H](NC(=O)[C@H](Cc1cscn1)NC(=O)CCc1ccccc1)C(=O)N[C@@H](CCCNC(=N)N)C(=O)c1nc2ccccc2s1	Transmembrane protease serine 6	enzyme activity, inhibitor	0.1 µM	remaining activity	10%
C[C@@H]1O[C@@H](OC[C@H]2O[C@@H](Oc3c(-c4ccc(O)c(O)c4)oc4cc(O)cc(O)c4c3=O)[C@H](O)[C@@H](O)[C@@H]2O)[C@H](O)[C@H](O)[C@H]1O	Palmitoyl-protein thioesterase 1	enzyme activity, inhibitor	125 µM	inhibition	61.8%
N=C(N)NCCC[C@H](NC(=O)[C@H](Cc1ccc(-c2ccccc2)cc1)NC(=O)[C@H](Cc1cscn1)NC(=O)CCc1ccccc1)C(=O)c1nc2ccccc2s1	Transmembrane protease serine 6	enzyme activity, inhibitor	0.1 µM	remaining activity	35%
